An excerpt weighted towards active compounds, which were near 1.9% of everything screened.
beta cell repl: inducers of beta-cell replication in MIN6 cells; MIN6 cells proliferation, ATPlite luminescence, 48 h; cells starved in 0.2% serum; 100% = growth in 10% serum; proliferation, % at 10 µM; 0.29% of 330,000 active; AID 2380;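 active = compounds whose signal lies at least 3.5 SD above the mean of all wells on their plate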;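 also: 0% = DMSO-treated cells in low-serum medium and 100% = 10% serum control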
NR1D1 modulator: modulates human Rev-erb alpha binding to DNA. activity, % at 10 µM. Rev-erbα–FITC-DNA binding, fluorescence polarization, 90 min. 0.79% of 370,000 active. P20393;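 active = activity above about 14%, limit read from the data; passing the limit was not always enough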;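 also: 0% = DMSO wells with 35 nM protein and 100% = DMSO wells with 750 nM protein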
Target sequence (P20393 whole entry, looked up): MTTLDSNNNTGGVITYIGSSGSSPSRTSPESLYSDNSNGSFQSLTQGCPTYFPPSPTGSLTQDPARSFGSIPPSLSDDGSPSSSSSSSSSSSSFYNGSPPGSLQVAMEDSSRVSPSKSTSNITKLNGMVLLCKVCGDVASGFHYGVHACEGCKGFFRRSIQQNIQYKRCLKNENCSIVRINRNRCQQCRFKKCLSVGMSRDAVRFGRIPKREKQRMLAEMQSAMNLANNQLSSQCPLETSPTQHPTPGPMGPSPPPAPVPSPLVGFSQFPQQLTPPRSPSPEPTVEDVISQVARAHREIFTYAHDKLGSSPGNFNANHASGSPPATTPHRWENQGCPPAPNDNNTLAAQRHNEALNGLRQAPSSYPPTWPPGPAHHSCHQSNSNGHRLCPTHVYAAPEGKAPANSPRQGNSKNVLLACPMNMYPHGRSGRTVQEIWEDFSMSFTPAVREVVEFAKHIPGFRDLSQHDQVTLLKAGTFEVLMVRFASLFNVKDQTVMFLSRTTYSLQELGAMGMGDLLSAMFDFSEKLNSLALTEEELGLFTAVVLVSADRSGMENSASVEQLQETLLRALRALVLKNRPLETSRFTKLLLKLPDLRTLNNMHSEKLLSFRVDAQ
UCH37 DUB inh: human UCH37 deubiquitinating enzyme inhibition. purified proteasome/UCH37, Ub-AMC cleavage fluorescence. inhibition, % (no concentration beside the values). 0.33% of 330,000 active;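 active = mean inhibition over replicate wells above about 20%, limit read from the data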;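 also: 0% = compound-free wells with enzyme and 100% = wells lacking proteasome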
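Signal – fluorescence, ex 355 nm, em 460 nm · System – Proteasome-bound UCH37 · Input – 0.15 nM proteasome as dispensed · Timing – 30 min preincubation with enzyme, 25 min cleavage at room temperature · Read-out basis – percent inhibition of cleavage signal versus uninhibited and no-proteasome wells · Medium – Tris-HCl pH 7.4 with ATP-MgCl2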
Yeast superoxide: caloric restriction mimetics inhibiting age-related superoxide in yeast | 0.18% of 330,000 active | superoxide response (% of plate mean), % at 10 µM | S. cerevisiae aged cells, superoxide DHE fluorescence; stronger effect = lower value | AID 2690;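 active = superoxide response under a set limit, about three screen SD below normal, cut at about 65% in these data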;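 also: yeast aged for seven days with compound at 30 °C before DHE staining; 100% = average MFI of all compound-treated wells on the plate with controls excluded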
PG9 Ab binder: PG9 antibody binding by small molecule; AID 624416; 0.43% of 360,000 active; inhibition, % at 6.7 µM; TR-FRET gp120-PG9 antibody binding; in the data active = inhibition above about 8.5%
Rce1 inhib: inhibitors of yeast Ras-converting enzyme; calls only; 0.27% of 290,000 active; yeast membranes, quenched prenylated peptide cleavage fluorescence; AID 2563;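 active = fall in fluorescence gain of 50% or more versus controls, with final raw signal at or below 3038400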;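 also: plate controls were neutral control wells for no effect and wells lacking membranes for full effect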
PG9 bind confirm: confirmation of small molecules binding HIV-1 gp120 antibody PG9; shares compounds with PG9 Ab binder; inhibition, % at 6.7 µM; TR-FRET PG9 antibody binding, biochemical; AID 651571; 90% of 1,500 active; in the data active = inhibition above about 9%
PGV04 Ab binding: PGV04 control antibody binding, counter-screen | shares compounds with PG9 Ab binder | TR-FRET PGV04 antibody-gp120 binding, biochemical | inhibition, % at 6.7 µM | 95% of 1,500 active | AID 651604; in the data active = inhibition above about 9.5%
Active calls of the source: *; i = inactive; nt = not tested or not shown.

SMILES | beta cell repl | NR1D1 modulator | UCH37 DUB inh | Yeast superoxide | PG9 Ab binder | Rce1 inhib | PG9 bind confirm | PGV04 Ab binding
Cc1sc(NC(=S)NC(=O)C2CCCCC2)c(C(N)=O)c1C | 0 | 7 | -2 | 99 | 32* | i | 24* | 31*
CSc1ncccc1C(=O)OCC(=O)c1ccc(C)s1 | -3 | 17 | -4 | 101 | 16* | nt | 16* | 38*
ON=Cc1cc(Br)ccc1OCc1ccc(F)cc1 | nt | nt | 2 | nt | nt | nt | nt | nt
CC(/C=C/c1ccc2c(c1)OCO2)=NNC(=O)CNc1ccc(C)cc1 | nt | nt | 2 | nt | nt | nt | nt | nt
Cc1cc2n(n1)C(c1cn(-c3ccccc3)nc1C)Nc1c(C)cccc1-2 (stereo not given) | -2 | 10 | -78 | 128 | 15* | i | 15* | 22*
O=C(O)COc1ccccc1C=NNC(=O)c1cc(-c2ccc(Cl)cc2)nc2ccccc12 | nt | nt | 6 | nt | nt | nt | nt | nt
O=C(COC(=O)c1cc2ccccc2oc1=O)Nc1ccc(F)cc1F | 0 | 1 | -9 | 95 | 15* | i | 16* | 48*
Cc1cccc(C)c1N(CC(=O)NN=Cc1cc(Br)c(C)o1)S(C)(=O)=O | nt | nt | 6 | nt | nt | nt | nt | nt
CCOC(=O)c1ccc(N2N=C(C)/C(=C/C=C/c3ccco3)C2=O)cc1 | -5 | 0 | 8 | 102 | -3 | i | nt | nt
CC(CC(=O)Nc1ccc(C)cc1C)=NNC(=O)C(C)C | nt | nt | 2 | nt | nt | nt | nt | nt
CC(=O)C(C(C)=O)c1c(Cl)c(O)c(O)c2c(C(=O)c3ccccc3)coc12 | -7 | 2 | -1 | 97 | 12* | i | 18* | 20*
O=[N+]([O-])c1ccc(Cl)c(C=Nn2c(COc3ccccc3)n[nH]c2=S)c1 | nt | nt | 0 | nt | nt | nt | nt | nt
COc1ccc(C=NNC(=O)c2ccc(C)cc2)cc1CN1CCN(c2ccc(F)cc2)CC1 | nt | nt | 3 | nt | nt | nt | nt | nt
COCCCN1C(=O)C(=O)/C(=C(/O)c2ccc(OCC(C)C)cc2)C1c1cccnc1 (stereo not given) | -3 | 1 | 0 | 102 | 1 | i | nt | nt
N#C/C(=N/Nc1ccc(S(=O)(=O)N2CCOCC2)cc1)C(N)=O | 0 | 6 | nt | 101 | -3 | i | nt | nt
COc1cccc(-n2c(=O)[nH]cc(C(=O)Nc3ccc4c(c3)OCCO4)c2=O)c1 | -4 | 3 | 8 | 90 | 29* | i | 7 | 9
COc1ccc2oc(=O)c(C(=O)NCc3ccc(C)cc3)cc2c1 | 0 | 4 | -85 | 92 | 8.8* | i | 16* | 24*
COc1cc(C=NNC(=O)Nc2ccccc2)ccc1OCCOc1ccccc1C | nt | nt | 1 | nt | nt | nt | nt | nt
O=C(NC(=S)Nc1ccc2oc(=O)ccc2c1)c1ccccc1F | -2 | 0 | 4 | 83 | 0 | i | nt | nt
CC(C)c1nc2sc3c(=O)[nH]cnc3c2c2c1CCC2 | -1 | 6 | -69 | 69 | 9.6* | i | 20* | 26*
O=C(C1=C(O)C(=O)N(CCCN2CCOCC2)C1c1ccc(Cl)cc1)c1cc2ccccc2o1 (stereo not given) | -4 | 0 | 5 | 95 | 20* | i | 24* | 30*
O=C1C=C(O)c2cccc3cccc1c23 | -2 | 1 | nt | 103 | 49* | i | 39* | 58*
COc1cc(NC(=O)c2cc3ccccc3o2)c(OC)cc1Cl | -1 | 16 | -64 | 104 | 20* | i | 18* | 34*
O=C(NCc1ccccn1)C1CCN(S(=O)(=O)N2CCCCC2)CC1 | -1 | -4 | -1 | 102 | 8.6* | i | 8 | 11*
COc1ccc(-c2nc3c(C)cc(Br)cn3c2CC(C)(C)C)cc1OC | nt | -3 | nt | nt | 22* | nt | 25* | 40*
SMILES | beta cell repl | NR1D1 modulator | UCH37 DUB inh | Yeast superoxide | PG9 Ab binder | Rce1 inhib | PG9 bind confirm | PGV04 Ab binding
O=C(Nc1ccc(Cl)cc1Cl)c1ccc(-c2ccccc2)cc1 | 0 | 1 | 1 | 104 | 11* | i | 33* | 49*
Cc1cc(C)c2c(=O)[nH]c(SCC(=O)c3ccc(C(C)C)cc3)nc2n1 | -4 | -4 | -2 | 101 | 32* | i | 59* | 76*
Cc1cc(OC(=O)c2cc(Cl)ccc2Cl)c([N+](=O)[O-])c(=O)[nH]1 | -4 | 4 | 7 | 101 | 30* | i | 7 | 11*
CCCn1nc(NC(=O)CC(C)C)c2cc3cccc(C)c3nc21 | -1 | 20 | nt | 94 | 3 | i | nt | nt
CN(C)CCN(Cc1ccccc1)S(=O)(=O)c1ccc2c(c1)n(C)c(=O)c(=O)n2C | -1 | -2 | -2 | 113 | 0 | i | nt | nt
O=C1Cc2c([nH]c3ccc(Br)cc23)-c2ccccc2N1 | nt | -8 | nt | nt | 11* | nt | 16* | 22*
Cc1ccc(S(=O)(=O)NCC(=O)NN=Cc2ccc(Cl)cc2Cl)cc1 | nt | nt | 2 | nt | nt | nt | nt | nt
COC(=O)c1ccc(OCC(=O)c2ccccc2)cc1 | -1 | 3 | 2 | 88 | -1 | i | nt | nt
CCON=CC(=O)Nc1ccc(F)cc1F | nt | nt | 5 | nt | nt | nt | nt | nt
Cc1c(C=NNC(=O)c2sc3ccccc3c2Cl)cnn1C | nt | nt | 3 | nt | nt | nt | nt | nt
O=C(Nc1ccc(Cl)c(C(F)(F)F)c1)c1ccncc1 | -2 | 5 | 2 | 104 | -1 | i | nt | nt
C=CCSc1nc(N)c(C(=O)Nc2ccccc2)cc1C#N | -4 | 10 | -13 | 106 | 4 | i | nt | nt
CCOC(=O)c1ccc(Nc2ncnc3ccc(C)cc23)cc1 | 0 | 7 | -48 | 94 | 8.9* | i | 14* | 22*
Cc1cccc(-n2c(-c3ccco3)n[nH]c2=S)c1 | 2 | 0 | -2 | 93 | 14* | i | 17* | 20*
Cc1cc(C(=O)NN=Cc2ccc(O)c(O)c2O)c(C)n1-c1ccccc1 | nt | nt | 8 | nt | nt | nt | nt | nt
CC1(C)Cc2nc3oc4c(=S)nc[nH]c4c3cc2CO1 | 0 | 1 | 13 | 93 | 19* | i | 11* | 12*
Cc1ccc2occ(C=NNC(=O)c3ccncc3)c(=O)c2c1 | nt | nt | -73 | nt | nt | nt | nt | nt
Cc1n[nH]c(=O)nc1NN=Cc1ccco1 | nt | nt | 17 | nt | nt | nt | nt | nt
COc1ccccc1C=NOC(=O)c1ccc(C)cc1 | nt | nt | 3 | nt | nt | nt | nt | nt
COC(=O)C1=C(N)n2c(sc(=Cc3cccnc3)c2=O)=C(C(=O)OC)C1c1cccnc1 (stereo not given) | nt | nt | 5 | nt | nt | nt | nt | nt
COCC(=O)N1CCC(Oc2ccc(C(=O)N(C)C3CCCCC3)cc2)CC1 | 2 | 6 | 2 | 106 | 0 | i | nt | nt
CCc1ccccc1NS(=O)(=O)c1ccc2[nH]cc(C(=O)NC3CCCC3)c(=O)c2c1 | 0 | 12 | 4 | 96 | 12* | i | 19* | 20*
